Assay results taken from ChEMBL document CHEMBL2086292, “Chalcogenopyrylium compounds as modulators of the ATP-binding cassette transporters P-glycoprotein (P-gp/ABCB1) and multidrug resistance protein 1 (MRP1/ABCC1)” (J Med Chem, 2012).

Legend:
[1] = molecular target: T1, MRP1 (Multidrug resistance-associated protein 1) (Homo sapiens, UniProt P33527); assay: Inhibition of human MRP1 mediated uptake of [3H]E2-17betaG in HEK cell membrane vesicles at 30 uM by liquid scintillation counting relative to control; assay type: cell membranes, HEK293; conditions: HEK cell membrane vesicles with human MRP1, probe [3H]E2-17betaG
Method in brief: (§1)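 Inside-out membrane vesicles from HEK cells stably transfected with human MRP1. Vesicle protein (2 μg) incubated in Tris-sucrose buffer pH 7.4 with 400 nM [3H]E2-17βG, 4 mM ATP or AMP and 10 mM MgCl2, 3 min at 37 °C, in duplicate; DMSO ≤1% final. Stopped by ice-cold dilution and rapid filtration, then scintillation counted. ATP-dependent uptake taken as ATP minus AMP values; inhibition reported as percent.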

P-gp (ABCB1) = P-gp (ABCB1) (Homo sapiens, UniProt P08183); assay: Induction of ATPase activity of human His10-tagged P-gp expressed in BHK cells assessed as inorganic phosphate release after 30 mins relative to control; assay type: cell-based; conditions: human His10-tagged P-gp expressed in BHK cells, read-out: FC
Method in brief: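 Human P-gp with C-terminal His10 tag, stably expressed in BHK cells, purified by Ni-chelate chromatography and mixed 1:1 with 10 mg/mL sheep brain phosphatidylethanolamine in TBS (10 mM Tris/HCl pH 7.4, 150 mM NaCl), then sonicated. Compound titrated, 30 min at 37 °C. Inorganic phosphate released from ATP measured. Vmax expressed as fold over basal activity; KM is the concentration giving half-maximal stimulation.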

MDCK-II [2] = assay: Inhibition of P-gp expressed in MDCK2-MDR1 cells at 5 uM by calcein AM accumulation assay relative to LSN 335984; assay type: cell-based
Method in brief: (§2)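 MDCKII cells transfected with wild-type human MDR1, seeded at 40000 cells/well and used on day 4. Washed in DPBS with 10 mM HEPES pH 7.4, then compound in the same buffer 30 min at 37 °C. Replaced with compound plus 0.5 μg/mL calcein AM for a further 20 min. Fluorescence read at Ex 485/Em 530 nm. Signal expressed relative to 5 μM LSN 335984, taken as complete inhibition; vehicle 0.25% DMSO. IC50 from 1:1 serial dilutions by variable-slope sigmoidal fit.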

MDCK-II [3] = assay: Inhibition of P-gp expressed in MDCK2-MDR1 cells at 25 uM by calcein AM accumulation assay relative to LSN 335984; assay type: cell-based; method in brief: as §2
[4] = molecular target: T1, MRP1 (Multidrug resistance-associated protein 1); assay: Inhibition of human MRP1-mediated uptake of [3H]E2-17betaG in HEK cell membrane vesicles at 1 uM by liquid scintillation counting relative to control; assay type: cell membranes, HEK293; conditions: HEK cell membrane vesicles with human MRP1, probe [3H]E2-17betaG; method in brief: as §1
[5] = molecular target: T1, MRP1 (Multidrug resistance-associated protein 1); assay: Inhibition of human MRP1 mediated uptake of [3H]E2-17betaG in HEK cell membrane vesicles at 5 uM by liquid scintillation counting relative to control; assay type: cell membranes, HEK293; conditions: HEK cell membrane vesicles with human MRP1, probe [3H]E2-17betaG
Method in brief: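 Inside-out vesicles from stably transfected HEK-MRP1 cells (2 μg protein) in Tris-sucrose buffer pH 7.4 with [³H]E₂17βG 400 nM, ATP or AMP 4 mM, MgCl₂ 10 mM, 3 min at 37 °C, compound at 5 μM; DMSO ≤1%; stopped by ice-cold dilution, rapid filtration, scintillation counting; ATP-dependent uptake = ATP minus AMP; duplicate wells.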

[6] = molecular target: ATP-dependent translocase ABCB1 (Homo sapiens, UniProt P08183); assay: Inhibition of VER-stimulated human His10-tagged P-gp ATPase activity expressed in BHK cells after 15 mins; assay type: cell-based
[7] = molecular target: T1, MRP1 (Multidrug resistance-associated protein 1); assay: Inhibition of human MRP1-mediated uptake of [3H]E2-17betaG in HEK cell membrane vesicles at 10 uM by liquid scintillation counter; assay type: cell membranes, HEK293; conditions: HEK cell membrane vesicles with human MRP1, probe [3H]E2-17betaG; method in brief: as §1
[8] = Octanol-water partition coefficient, log P of the compound in PBS at pH 7.4 after 1 hr by shake flask method; assay type: physicochemical
Method in brief: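 Shake-flask method: saturated n-octanol solution shaken with an equal volume of PBS pH 7.4 for 3–5 min, then left to settle 1 h at 23 °C. Concentration in each layer measured spectrophotometrically.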

[9] = Inhibition of P-gp expressed in MDCK2-MDR1 cells by calcein AM accumulation assay; assay type: cell-based; conditions: MDCK-II
Method in brief: as §2, with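 “min.” for “min. Fluorescence read at Ex 485/Em 530 nm. Signal expressed relative to 5 μM LSN 335984, taken as complete inhibition; vehicle 0.25% DMSO.”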

[10] = Inhibition of P-gp mediated [3H]VIN efflux in MDCK2-MDR1 cells by scintillation counter; assay type: cell-based; conditions: MDCK-II
Method in brief: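 MDCKII-MDR1 monolayers on Transwell filters, used on day 6. Rinsed in DPBSH, then preincubated 30 min at 37 °C with compound ([…]) in BSA/DPBSH. [3H]vinblastine (0.25 μCi/mL) plus compound added basolaterally and fresh compound solution added apically. Apical buffer replaced every 10 min; apical radioactivity counted by scintillation. IC50 fitted.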

[11] = Normalized ratio of the compound assessed as ratio of PBA/AB in absence of LSN 335984 to ratio of PBA/AB in presence of LSN 335984 in MDCK2-MDR1 cells at 5 uM after 1 hr; assay type: ADME, cell-based, Canis lupus familiaris; conditions: dog, mdck-mdr1, 1 h
Method in brief: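 MDCKII-MDR1 cells seeded at 50000 cells/cm² on Transwell filters, used on day 6. Preincubated 30 min with 4.3 mg/mL BSA in DPBSH, with or without 5 μM LSN 335984. Compound (5 μM) added to the apical or basolateral donor chamber and incubated 1 h at 37 °C with nutation. Donor and receiver samples quantified by LC-MS/MS. AB and BA permeabilities calculated. Normalized ratio is the BA/AB ratio without inhibitor divided by the ratio with inhibitor.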

P-glycoprotein (MDR1) [12] = assay: P-glycoprotein-mediated transport in MDCK2-MDR1 cells assessed as permeability across apical to basolateral side at 5 uM after 1 hr; conditions: dog, MDCK-MDR1
P-glycoprotein (MDR1) [13] = assay: P-glycoprotein-mediated transport in MDCK2-MDR1 cells assessed as permeability across basolateral to apical side at 5 uM after 1 hr; conditions: dog, MDCK-MDR1

P-gp (ABCB1), sequence (P08183 whole entry): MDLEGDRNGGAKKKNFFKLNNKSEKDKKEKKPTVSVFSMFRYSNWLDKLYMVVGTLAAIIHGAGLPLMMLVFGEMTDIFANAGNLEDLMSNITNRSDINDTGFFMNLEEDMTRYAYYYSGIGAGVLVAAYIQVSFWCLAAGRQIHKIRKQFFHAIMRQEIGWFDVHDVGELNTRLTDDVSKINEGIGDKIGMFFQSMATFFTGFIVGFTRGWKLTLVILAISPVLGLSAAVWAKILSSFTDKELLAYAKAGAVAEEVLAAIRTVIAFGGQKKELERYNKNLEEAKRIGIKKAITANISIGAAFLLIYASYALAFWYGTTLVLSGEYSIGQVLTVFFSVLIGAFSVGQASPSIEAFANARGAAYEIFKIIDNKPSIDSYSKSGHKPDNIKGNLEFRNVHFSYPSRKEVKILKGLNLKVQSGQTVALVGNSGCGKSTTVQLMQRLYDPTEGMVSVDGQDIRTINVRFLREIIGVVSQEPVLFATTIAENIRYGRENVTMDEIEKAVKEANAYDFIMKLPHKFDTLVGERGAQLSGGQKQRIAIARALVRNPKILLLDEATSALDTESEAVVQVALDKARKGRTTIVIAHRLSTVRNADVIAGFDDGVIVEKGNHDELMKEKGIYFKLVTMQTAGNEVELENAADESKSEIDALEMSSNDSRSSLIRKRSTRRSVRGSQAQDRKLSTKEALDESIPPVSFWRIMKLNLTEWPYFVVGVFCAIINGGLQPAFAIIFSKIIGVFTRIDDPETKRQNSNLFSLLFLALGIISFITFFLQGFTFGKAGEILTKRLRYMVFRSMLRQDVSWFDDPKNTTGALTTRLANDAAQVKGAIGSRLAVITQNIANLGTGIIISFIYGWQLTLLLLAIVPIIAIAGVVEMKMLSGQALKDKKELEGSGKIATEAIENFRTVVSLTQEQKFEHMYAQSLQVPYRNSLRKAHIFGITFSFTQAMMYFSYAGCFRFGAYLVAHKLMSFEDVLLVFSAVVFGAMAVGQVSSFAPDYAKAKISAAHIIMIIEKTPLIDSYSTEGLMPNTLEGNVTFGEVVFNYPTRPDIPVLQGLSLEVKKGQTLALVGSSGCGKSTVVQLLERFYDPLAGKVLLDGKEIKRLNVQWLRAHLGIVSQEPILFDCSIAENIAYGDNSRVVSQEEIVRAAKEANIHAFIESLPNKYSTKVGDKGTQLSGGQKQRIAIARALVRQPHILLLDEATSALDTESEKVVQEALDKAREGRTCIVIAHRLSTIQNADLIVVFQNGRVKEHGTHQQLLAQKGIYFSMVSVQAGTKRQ
T1 sequence (P33527 whole entry): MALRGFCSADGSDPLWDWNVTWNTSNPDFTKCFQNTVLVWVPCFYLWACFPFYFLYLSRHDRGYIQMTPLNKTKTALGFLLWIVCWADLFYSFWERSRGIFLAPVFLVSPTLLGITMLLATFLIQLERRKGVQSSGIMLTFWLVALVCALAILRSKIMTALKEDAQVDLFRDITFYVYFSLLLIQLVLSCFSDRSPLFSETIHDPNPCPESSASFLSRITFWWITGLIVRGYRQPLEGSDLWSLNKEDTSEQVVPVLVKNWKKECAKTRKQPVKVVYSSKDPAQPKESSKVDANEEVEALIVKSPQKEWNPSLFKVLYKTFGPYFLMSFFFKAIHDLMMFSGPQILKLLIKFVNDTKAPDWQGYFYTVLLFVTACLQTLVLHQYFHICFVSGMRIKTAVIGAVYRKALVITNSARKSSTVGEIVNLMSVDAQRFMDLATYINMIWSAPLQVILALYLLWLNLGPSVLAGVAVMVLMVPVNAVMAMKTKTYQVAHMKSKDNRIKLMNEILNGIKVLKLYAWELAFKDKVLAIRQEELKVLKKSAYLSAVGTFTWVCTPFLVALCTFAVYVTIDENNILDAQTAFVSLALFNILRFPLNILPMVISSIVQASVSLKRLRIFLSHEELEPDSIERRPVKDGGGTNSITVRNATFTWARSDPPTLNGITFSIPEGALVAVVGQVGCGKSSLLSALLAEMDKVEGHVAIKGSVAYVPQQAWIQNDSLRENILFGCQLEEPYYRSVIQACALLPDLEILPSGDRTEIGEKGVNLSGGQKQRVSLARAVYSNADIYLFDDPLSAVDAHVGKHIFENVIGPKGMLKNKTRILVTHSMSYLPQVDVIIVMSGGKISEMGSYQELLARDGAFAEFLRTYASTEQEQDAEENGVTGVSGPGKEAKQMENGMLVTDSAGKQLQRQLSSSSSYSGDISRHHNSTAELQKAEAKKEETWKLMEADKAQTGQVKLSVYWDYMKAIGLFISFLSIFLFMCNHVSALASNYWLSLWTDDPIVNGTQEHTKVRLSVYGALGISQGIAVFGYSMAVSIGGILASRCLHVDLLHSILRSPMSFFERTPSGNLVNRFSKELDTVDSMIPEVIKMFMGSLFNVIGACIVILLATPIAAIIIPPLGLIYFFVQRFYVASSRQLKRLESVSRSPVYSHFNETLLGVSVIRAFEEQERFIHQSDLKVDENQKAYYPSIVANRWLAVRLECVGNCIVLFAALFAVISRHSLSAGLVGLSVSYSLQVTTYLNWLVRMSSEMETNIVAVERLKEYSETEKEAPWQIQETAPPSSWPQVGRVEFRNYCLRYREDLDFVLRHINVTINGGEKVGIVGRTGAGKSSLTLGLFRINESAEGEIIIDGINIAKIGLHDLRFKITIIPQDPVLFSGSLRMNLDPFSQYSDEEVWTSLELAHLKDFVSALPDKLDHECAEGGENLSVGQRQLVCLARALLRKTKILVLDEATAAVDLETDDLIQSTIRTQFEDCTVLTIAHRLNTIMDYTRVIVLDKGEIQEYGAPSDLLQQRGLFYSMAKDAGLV
ATP-dependent translocase ABCB1, sequence (P08183 whole entry): as the sequence (P08183 whole entry) above

Compound | inhibition at 30 µM [1] [%] | fold induction at 0.5 h (P-gp (ABCB1)) | inhibition at 1 µM [4] [%] | also measured
Cc1cc(C(C)(C)C)[o+]c(C(C)(C)C)c1 | 0 | – | – | –
CCN(CC)C(=O)c1ccccc1-c1cc(-c2ccc(N(C)C)cc2)[s+]c(C(C)(C)C)c1 | 43 | 13.5 | – | inhibition (MDCK-II [2]): 2%; inhibition (MDCK-II [3]): 13%
CC(C)(C)c1cc(-c2ccc(C(=O)O)s2)cc(C(C)(C)C)[s+]1 | – | 3.5 | 8 | inhibition (MDCK-II [2]): 0%; inhibition (MDCK-II [3]): 0%
CN(C)c1ccc(-c2cc(-c3ccc(N(C)C)cc3)[te+]c(C(C)(C)C)c2)cc1 | 96 | 8.4 | – | –
CC(C)(C)c1cc(-c2ccccc2)cc(C(C)(C)C)[se+]1 | – | 1.4 | 0 | –
CN(C)c1ccc(-c2cc(-c3ccc(N(C)C)cc3)[se+]c(C(C)(C)C)c2)cc1 | 96 | 10.1 | – | –
CC(C)(C)c1cc(-c2ccc(C(=O)O)s2)cc(C(C)(C)C)[te+]1 | – | < 1.4 | – | inhibition at 5 µM [5]: 24%; IC50 [6]: 162 µM
CC(C)(C)c1cc(-c2ccc(C(=S)N3CCCCC3)s2)cc(C(C)(C)C)[te+]1 | – | 7.4 | – | inhibition at 5 µM [5]: 50%
Nc1ccc(-c2cc(-c3ccc(N4CCOCC4)cc3)cc(-c3ccc(N)cc3)[te+]2)cc1 | – | – | 8 | –
CN(C)c1ccc(-c2cc(-c3ccc(C(=O)N4CCCCC4)s3)cc(-c3ccc(N(C)C)cc3)[s+]2)cc1.F[P-](F)(F)(F)(F)F | – | 6 | 18 | inhibition at 10 µM [7]: 78%; logD at 1 h [8]: 2.1; IC50 [9]: 24 µM; IC50 [10]: 5.9 µM; Ratio [11]: 79; Papp A-B at 1 h, 5 µM (P-glycoprotein (MDR1) [12]): 0.17 ×10⁻⁶ cm/s; Papp B-A at 1 h, 5 µM (P-glycoprotein (MDR1) [13]): 62 ×10⁻⁶ cm/s
CCN(CC)C(=O)c1ccccc1-c1cc(C(C)(C)C)[se+]c(C(C)(C)C)c1 | 31 | 5.9 | – | –
CC(C)(C)c1cc(-c2ccccc2)cc(C(C)(C)C)[te+]1 | 34 | 1.5 | – | –
c1ccc(-c2cc(-c3ccc(N4CCOCC4)cc3)[te+]c(-c3ccc(N4CCOCC4)cc3)c2)cc1 | 89 | 4 | – | –
CN(C)c1ccc(-c2cc(-c3ccc(N(C)C)cc3)[s+]c(C(C)(C)C)c2)cc1 | 94 | 7.2 | – | –
CCCCc1cc(-c2ccc(N(C)C)cc2)cc(-c2ccc(N(C)C)cc2)[s+]1 | – | 5.9 | – | inhibition at 5 µM [5]: 70%
CC(C)(C)c1cc(-c2ccc(C(=O)N3CCCCC3)s2)cc(C(C)(C)C)[s+]1.F[P-](F)(F)(F)(F)F | – | 5.5 | 0 | inhibition (MDCK-II [3]): < 7%; inhibition at 10 µM [7]: 11%; logD at 1 h [8]: 0.2; Ratio [11]: 10; Papp A-B at 1 h, 5 µM (P-glycoprotein (MDR1) [12]): 0.38 ×10⁻⁶ cm/s; Papp B-A at 1 h, 5 µM (P-glycoprotein (MDR1) [13]): 5.9 ×10⁻⁶ cm/s
